Reference: ChEMBL document CHEMBL5543089, “Discovery of a novel, highly potent EZH2 PROTAC degrader for targeting non-canonical oncogenic functions of EZH2” (Eur J Med Chem, 2024)
Active and inactive are the calls of the source. No cut-off for these calls is given here.

What was measured:
[1] = biological target: T1, von Hippel-Lindau disease tumor suppressor/Histone-lysine N-methyltransferase EZH2 (Homo sapiens, UniProt Q15910+P40337); test: PROTAC activity at VHL/EZH2 degradation in hMLLr AML cell line EOL1 cells assessed as protein degradation at 1 uM measured after 24 hrs by Western blot analysis; type: cell-based
Procedure, shortened: (§1)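 Cells were seeded at 0.5–2 million per well and treated for 24 h, or for the stated times at 300 nM in the time course. Lysis was in RIPA with protease inhibitors; ~10 μg protein was run on SDS-PAGE and blotted to PVDF. Detection used fluorescent immunoblotting for EZH2, EED and SUZ12, with β-actin as loading control. Blots are representative of two biological experiments.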

[2] = biological target: von Hippel-Lindau disease tumor suppressor/Polycomb protein EED (Homo sapiens) (UniProt O75530+P40337); test: PROTAC activity at VHL/EED degradation in MLLr AML cell line human EOL1 cells assessed as protein degradation at 1 to 1000 nM measured after 1 to 24 hrs by Western blot analysis; type: cell-based; conditions: dose 1-1000 nM, time 1-24 hrs; procedure, shortened: as §1
[3] = biological target: von Hippel-Lindau disease tumor suppressor/Polycomb protein SUZ12 (Homo sapiens) (UniProt Q15022+P40337); test: PROTAC activity at VHL/SUZ12 degradation in MLLr AML cell line human EOL1 cells assessed as protein degradation at 1 to 1000 nM […] measured after 1 to 24 hrs by Western blot analysis; type: cell-based; conditions: dose 1-1000 nM, time 1-24 hrs; procedure, shortened: as §1
[4] = biological target: T1, von Hippel-Lindau disease tumor suppressor/Histone-lysine N-methyltransferase EZH2; test: PROTAC activity at VHL/EZH2 degradation in MLLr AML cell line human EOL1 cells assessed as protein degradation at 0.5 uM measured after 24 hrs by Western blot analysis; type: cell-based; procedure, shortened: as §1
[5] = biological target: T1, von Hippel-Lindau disease tumor suppressor/Histone-lysine N-methyltransferase EZH2; test: PROTAC activity at VHL/EZH2 degradation in MLLr AML cell line human EOL1 cells assessed as protein degradation at 0.5 uM measured after 24 hrs in presence of 5 uM EPZ-6438 by Western blot analysis; type: cell-based
Procedure, shortened: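 EOL-1 cells were pre-treated for 2 h with MLN4924 (0.05 μM), EPZ-6438 (5 μM) or VHL-1 (5 μM), then given 0.5 μM degrader for 24 h. EZH2 was assessed by Western blot against β-actin. Blots are representative of two biological experiments.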

[6] = biological target: Histone-lysine N-methyltransferase EHMT2 (Homo sapiens) (UniProt Q96KQ7); test: Inhibition of human G9a assessed as methyltransferase activity using Histone H3 as substrate at 10 uM by radioisotope based MT HotSpot assay relative to control
Procedure, shortened: (§2)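 Radioisotope-based methyltransferase assay (MT HotSpot) run by a contract lab. Compound was tested at 10 μM against a panel of 20 methyltransferases, in duplicate. Values are means ± SD of two replicates.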

[7] = biological target: Histone-lysine N-methyltransferase 2A (Homo sapiens) (UniProt Q03164); test: Inhibition of human MLL1 assessed as methyltransferase activity using Nucleosomes as substrate at 10 uM by radioisotope based MT HotSpot assay relative to control; procedure, shortened: as §2
[8] = biological target: Histone-lysine N-methyltransferase, H3 lysine-36 specific (Homo sapiens) (UniProt Q96L73); test: Inhibition of human NSD1 assessed as methyltransferase activity using Nucleosomes as substrate at 10 uM by radioisotope based MT HotSpot assay relative to control; procedure, shortened: as §2
Homo sapiens = organism: Homo sapiens; test: Inhibition of human PRMT1 assessed as methyltransferase activity using Histone H4 /H4 (1-15)-Biotin as substrate at 10 uM by radioisotope based MT HotSpot assay relative to control; procedure, shortened: as §2
[9] = biological target: Histone-arginine methyltransferase CARM1 (Homo sapiens) (UniProt Q86X55); test: Inhibition of human PRMT4 assessed as methyltransferase activity using Histone H3 as substrate at 10 uM by radioisotope based MT HotSpot assay relative to control; procedure, shortened: as §2
[10] = biological target: N-lysine methyltransferase KMT5A (Homo sapiens) (UniProt Q9NQR1); test: Inhibition of human SET8 assessed as methyltransferase activity using Nucleosomes as substrate at 10 uM by radioisotope based MT HotSpot assay relative to control; procedure, shortened: as §2
[11] = biological target: Histone-lysine N-methyltransferase SETD2 (Homo sapiens) (UniProt Q9BYW2); test: Inhibition of human SETD2 assessed as methyltransferase activity using Oligo Nucleosomes as substrate at 10 uM by radioisotope based MT HotSpot assay relative to control; procedure, shortened: as §2
[12] = biological target: Histone-lysine N-methyltransferase SMYD3 (Homo sapiens) (UniProt Q9H7B4); test: Inhibition of human SMYD3 assessed as methyltransferase activity using MEKK2 as substrate at 10 uM by radioisotope based MT HotSpot assay relative to control; procedure, shortened: as §2
[13] = biological target: Histone-lysine N-methyltransferase EZH2 (Homo sapiens) (UniProt Q15910); test: Inhibition of human EZH2 assessed as methyltransferase activity using Core Histone as substrate at 10 uM by radioisotope based MT HotSpot assay relative to control; procedure, shortened: as §2
[14] = biological target: T1, von Hippel-Lindau disease tumor suppressor/Histone-lysine N-methyltransferase EZH2; test: PROTAC activity at VHL/EZH2 degradation in MLLr AML cell line human EOL1 cells assessed as protein degradation at 0.1 uM measured after 24 hrs by Western blot analysis; type: cell-based; procedure, shortened: as §1
EOL1 = test: Anti-proliferative activity against human EOL1 cells assessed as cell viability measured after 5 days incubation by CCK-8 assay; type: functional, cell-based; conditions: EOL1, 120 h
Procedure, shortened: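 Cells plated at 3,000–10,000 per well and exposed to serial dilutions for 5 days at 37 °C. CCK-8 (1x) was added for 2–4 h, with absorbance read at 450 nm against a 690 nm reference. IC50 was taken from curve fits. Leukemia lines were grown in RPMI-1640, K562 in IMDM and MDA-MB-468 in DMEM, all with 10 % FBS. Values are means ± SD of two biological experiments (three for BT549 and MDA-MB-468).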

[15] = biological target: T1, von Hippel-Lindau disease tumor suppressor/Histone-lysine N-methyltransferase EZH2; test: PROTAC activity at VHL/EZH2 degradation in human RS4-11 cells assessed as protein degradation at 0.1 uM measured after 24 hrs by Western blot analysis; type: cell-based; procedure, shortened: as §1
[16] = biological target: T1, von Hippel-Lindau disease tumor suppressor/Histone-lysine N-methyltransferase EZH2; test: PROTAC activity at VHL/EZH2 degradation in human RS4-11 cells assessed as protein degradation at 0.3 uM measured after 24 hrs by Western blot analysis; type: cell-based; procedure, shortened: as §1
[17] = biological target: T1, von Hippel-Lindau disease tumor suppressor/Histone-lysine N-methyltransferase EZH2; test: PROTAC activity at VHL/EZH2 degradation in human MDA-MB-468 cells assessed as protein degradation at 0.1 to 3 uM measured after 48 hrs by Western blot analysis; type: cell-based; conditions: dose 0.1-3 µM
Procedure, shortened: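 BT549 (RPMI-1640) and MDA-MB-468 (DMEM) cells were treated for 48 h. RIPA lysates (~10 μg) were immunoblotted for EZH2 with β-actin as loading control. Blots are representative of three biological experiments.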

[18] = biological target: Histone-lysine N-methyltransferase EHMT1 (Homo sapiens) (UniProt Q9H9B1); test: Inhibition of human GLP assessed as methyltransferase activity using Histone H3 as substrate at 10 uM by radioisotope based MT HotSpot assay relative to control
Sequence of Histone-lysine N-methyltransferase EHMT1 (Homo sapiens) (Q9H9B1 whole entry, looked up): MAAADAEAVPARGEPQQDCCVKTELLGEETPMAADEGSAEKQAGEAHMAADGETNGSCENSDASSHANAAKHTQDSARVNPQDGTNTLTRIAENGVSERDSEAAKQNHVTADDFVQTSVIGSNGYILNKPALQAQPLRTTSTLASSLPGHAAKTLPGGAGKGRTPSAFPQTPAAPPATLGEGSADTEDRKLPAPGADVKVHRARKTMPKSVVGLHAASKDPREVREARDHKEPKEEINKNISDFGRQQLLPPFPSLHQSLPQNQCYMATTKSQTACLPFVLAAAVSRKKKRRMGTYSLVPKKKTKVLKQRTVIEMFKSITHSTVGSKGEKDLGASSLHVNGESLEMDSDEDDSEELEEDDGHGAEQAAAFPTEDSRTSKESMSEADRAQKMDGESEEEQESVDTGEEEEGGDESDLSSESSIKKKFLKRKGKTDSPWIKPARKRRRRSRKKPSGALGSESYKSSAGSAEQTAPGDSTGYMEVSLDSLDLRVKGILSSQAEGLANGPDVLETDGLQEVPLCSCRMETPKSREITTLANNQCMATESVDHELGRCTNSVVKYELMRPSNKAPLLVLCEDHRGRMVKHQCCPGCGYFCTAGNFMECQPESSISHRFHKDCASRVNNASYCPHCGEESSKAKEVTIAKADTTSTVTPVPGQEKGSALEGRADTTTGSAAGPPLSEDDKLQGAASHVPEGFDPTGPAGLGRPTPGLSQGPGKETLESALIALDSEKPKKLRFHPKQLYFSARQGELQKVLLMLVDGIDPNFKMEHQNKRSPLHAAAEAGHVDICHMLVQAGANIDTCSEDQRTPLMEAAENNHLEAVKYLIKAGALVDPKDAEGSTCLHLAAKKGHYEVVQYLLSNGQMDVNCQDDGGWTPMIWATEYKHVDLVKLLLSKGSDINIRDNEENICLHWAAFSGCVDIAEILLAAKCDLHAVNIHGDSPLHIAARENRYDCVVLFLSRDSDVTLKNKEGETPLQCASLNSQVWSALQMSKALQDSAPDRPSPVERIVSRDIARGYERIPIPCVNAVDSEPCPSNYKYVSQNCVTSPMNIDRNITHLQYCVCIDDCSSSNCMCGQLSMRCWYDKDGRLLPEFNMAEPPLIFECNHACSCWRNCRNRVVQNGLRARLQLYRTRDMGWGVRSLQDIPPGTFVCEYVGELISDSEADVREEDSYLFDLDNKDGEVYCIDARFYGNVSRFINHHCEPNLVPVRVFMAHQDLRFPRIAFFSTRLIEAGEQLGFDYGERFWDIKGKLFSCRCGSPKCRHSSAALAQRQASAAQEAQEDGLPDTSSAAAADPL

T1 sequence (P40337 whole entry, looked up): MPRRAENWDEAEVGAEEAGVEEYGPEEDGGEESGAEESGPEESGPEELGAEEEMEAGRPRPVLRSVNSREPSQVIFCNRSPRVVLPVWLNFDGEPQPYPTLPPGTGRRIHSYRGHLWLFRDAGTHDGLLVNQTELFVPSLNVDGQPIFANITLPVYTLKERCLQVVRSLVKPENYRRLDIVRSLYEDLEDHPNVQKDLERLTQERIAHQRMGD
T1 sequence (Q15910 whole entry, looked up): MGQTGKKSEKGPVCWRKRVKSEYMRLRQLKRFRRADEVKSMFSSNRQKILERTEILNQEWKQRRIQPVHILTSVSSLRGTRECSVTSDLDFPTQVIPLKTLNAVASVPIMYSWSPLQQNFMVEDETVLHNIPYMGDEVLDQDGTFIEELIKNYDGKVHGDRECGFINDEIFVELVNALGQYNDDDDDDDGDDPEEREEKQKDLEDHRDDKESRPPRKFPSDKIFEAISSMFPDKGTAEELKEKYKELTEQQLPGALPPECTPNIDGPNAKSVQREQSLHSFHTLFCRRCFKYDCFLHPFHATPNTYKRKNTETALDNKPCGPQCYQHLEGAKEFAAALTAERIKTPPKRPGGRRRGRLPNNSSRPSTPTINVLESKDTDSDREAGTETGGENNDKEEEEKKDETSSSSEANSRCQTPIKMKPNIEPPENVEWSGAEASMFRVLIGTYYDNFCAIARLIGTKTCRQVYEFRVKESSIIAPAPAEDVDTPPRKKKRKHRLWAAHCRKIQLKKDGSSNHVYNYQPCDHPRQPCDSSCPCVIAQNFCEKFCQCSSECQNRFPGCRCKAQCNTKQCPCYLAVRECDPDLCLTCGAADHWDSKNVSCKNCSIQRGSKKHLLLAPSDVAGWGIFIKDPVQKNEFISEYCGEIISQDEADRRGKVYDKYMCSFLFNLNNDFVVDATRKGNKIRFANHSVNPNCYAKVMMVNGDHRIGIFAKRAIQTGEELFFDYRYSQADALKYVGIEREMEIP
Sequence of Histone-lysine N-methyltransferase EHMT2 (Homo sapiens) (Q96KQ7 whole entry): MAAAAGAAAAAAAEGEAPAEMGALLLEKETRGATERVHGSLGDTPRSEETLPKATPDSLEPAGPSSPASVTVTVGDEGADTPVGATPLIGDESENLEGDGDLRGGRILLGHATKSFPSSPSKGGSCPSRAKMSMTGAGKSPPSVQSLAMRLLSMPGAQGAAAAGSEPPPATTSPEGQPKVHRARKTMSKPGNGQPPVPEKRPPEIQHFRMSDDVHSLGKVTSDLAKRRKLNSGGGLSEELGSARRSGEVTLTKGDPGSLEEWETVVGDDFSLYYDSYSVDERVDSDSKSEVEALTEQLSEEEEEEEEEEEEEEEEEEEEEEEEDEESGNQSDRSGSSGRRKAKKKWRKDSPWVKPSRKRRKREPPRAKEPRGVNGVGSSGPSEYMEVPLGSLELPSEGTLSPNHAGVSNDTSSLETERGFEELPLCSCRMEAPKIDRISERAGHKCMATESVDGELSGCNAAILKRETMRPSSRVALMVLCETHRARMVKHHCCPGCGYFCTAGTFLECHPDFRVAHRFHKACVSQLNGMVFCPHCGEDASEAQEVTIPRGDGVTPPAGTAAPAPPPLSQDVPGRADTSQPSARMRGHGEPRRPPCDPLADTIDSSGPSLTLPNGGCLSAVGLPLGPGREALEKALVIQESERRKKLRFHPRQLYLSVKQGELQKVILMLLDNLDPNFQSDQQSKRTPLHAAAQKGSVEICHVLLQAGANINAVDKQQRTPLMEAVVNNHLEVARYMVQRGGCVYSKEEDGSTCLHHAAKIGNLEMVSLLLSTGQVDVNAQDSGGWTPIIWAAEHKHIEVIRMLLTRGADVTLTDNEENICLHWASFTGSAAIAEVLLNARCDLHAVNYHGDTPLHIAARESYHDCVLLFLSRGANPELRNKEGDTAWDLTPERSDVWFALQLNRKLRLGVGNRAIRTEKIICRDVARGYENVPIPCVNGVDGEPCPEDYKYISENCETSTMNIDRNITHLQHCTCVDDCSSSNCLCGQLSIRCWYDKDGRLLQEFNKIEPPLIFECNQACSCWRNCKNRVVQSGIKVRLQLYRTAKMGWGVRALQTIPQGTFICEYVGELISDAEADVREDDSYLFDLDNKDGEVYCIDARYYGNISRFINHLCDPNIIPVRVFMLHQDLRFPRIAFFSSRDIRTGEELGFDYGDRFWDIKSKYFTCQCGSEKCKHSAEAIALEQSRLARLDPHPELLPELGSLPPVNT
Sequence of von Hippel-Lindau disease tumor suppressor/Polycomb protein EED (Homo sapiens) (O75530 2-441 limits assumed): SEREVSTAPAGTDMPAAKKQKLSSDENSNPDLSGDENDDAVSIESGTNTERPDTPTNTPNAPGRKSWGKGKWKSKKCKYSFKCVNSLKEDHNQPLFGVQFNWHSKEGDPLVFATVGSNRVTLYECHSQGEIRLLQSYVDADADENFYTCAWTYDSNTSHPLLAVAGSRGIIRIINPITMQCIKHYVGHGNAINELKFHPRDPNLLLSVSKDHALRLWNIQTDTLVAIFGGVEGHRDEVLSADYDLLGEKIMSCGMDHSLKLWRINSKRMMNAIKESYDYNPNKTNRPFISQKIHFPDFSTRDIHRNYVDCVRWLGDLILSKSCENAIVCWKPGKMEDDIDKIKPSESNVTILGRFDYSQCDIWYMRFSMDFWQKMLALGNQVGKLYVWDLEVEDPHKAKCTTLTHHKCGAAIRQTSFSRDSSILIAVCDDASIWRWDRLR
Sequence of von Hippel-Lindau disease tumor suppressor/Polycomb protein EED (Homo sapiens) (P40337 whole entry partner): as the sequence (P40337 whole entry, looked up) above
Sequence of N-lysine methyltransferase KMT5A (Homo sapiens) (Q9NQR1 whole entry): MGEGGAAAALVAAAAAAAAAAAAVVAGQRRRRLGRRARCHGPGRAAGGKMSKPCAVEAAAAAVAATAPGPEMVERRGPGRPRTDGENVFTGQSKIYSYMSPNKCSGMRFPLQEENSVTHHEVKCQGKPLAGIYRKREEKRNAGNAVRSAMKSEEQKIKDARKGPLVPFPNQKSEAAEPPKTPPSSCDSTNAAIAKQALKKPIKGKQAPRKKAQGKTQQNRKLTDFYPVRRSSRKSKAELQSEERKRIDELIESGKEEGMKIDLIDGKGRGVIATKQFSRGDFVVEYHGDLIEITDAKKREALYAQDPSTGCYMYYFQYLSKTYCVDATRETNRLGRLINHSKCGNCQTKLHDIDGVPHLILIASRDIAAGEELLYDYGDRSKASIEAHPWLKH
Sequence of Histone-lysine N-methyltransferase EZH2 (Homo sapiens) (Q15910 whole entry, looked up): as the sequence (Q15910 whole entry, looked up) above
Sequence of Histone-lysine N-methyltransferase SMYD3 (Homo sapiens) (Q9H7B4 whole entry): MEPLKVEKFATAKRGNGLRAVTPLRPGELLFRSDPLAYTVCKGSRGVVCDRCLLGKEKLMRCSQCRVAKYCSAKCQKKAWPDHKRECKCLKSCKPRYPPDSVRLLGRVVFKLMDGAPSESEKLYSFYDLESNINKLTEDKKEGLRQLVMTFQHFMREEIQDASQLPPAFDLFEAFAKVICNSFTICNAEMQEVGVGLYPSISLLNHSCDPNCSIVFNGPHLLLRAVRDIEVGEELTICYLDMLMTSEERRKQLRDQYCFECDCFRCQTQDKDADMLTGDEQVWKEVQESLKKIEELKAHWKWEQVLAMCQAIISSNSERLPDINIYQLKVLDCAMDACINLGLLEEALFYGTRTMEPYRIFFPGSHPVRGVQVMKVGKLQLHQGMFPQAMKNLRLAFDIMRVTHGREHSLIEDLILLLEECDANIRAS

Activity [1]: 100%
Activity [2]: Active
Activity [3]: Active
Activity [4]: Active
Activity [5]: inactive
inhibition [6]: < 50%
inhibition [7]: < 50%
inhibition [8]: < 50%
inhibition (Homo sapiens): < 50%
inhibition [9]: < 50%
inhibition [10]: < 50%
inhibition [11]: < 50%
inhibition [12]: < 50%
inhibition [13]: Active
Activity [14]: 100%
Activity [15]: Active
Activity [16]: Active
Activity [17]: Active
inhibition [18]: < 50%
SMILES: CCN(c1cc(-c2ccc(CN3CCN(CCC(=O)NCCCCCCCCCCC(=O)N[C@H](C(=O)N4C[C@H](O)C[C@H]4C(=O)NCc4ccc(-c5scnc5C)cc4)C(C)(C)C)CC3)cc2)cc(C(=O)NCc2c(C)cc(C)[nH]c2=O)c1C)C1CCOCC1
IC50 (EOL1): 110 nM
